The results in this text go back to ChEMBL document CHEMBL5715959, “Inhibition of histone methyltransferase EZH2 in Schistosoma mansoni in vitro by GSK343 reduces egg laying and decreases the expression of genes implicated in DNA replication and noncoding RNA metabolism” (2018).

SMILES strings stand for the structures. Activity calls are given as the source filed them. The rule behind the calls is not given here.

The subject of assay [1] is Schistosoma mansoni. The experiment in a line: Antischistosomal activity against Schistosoma mansoni assessed as change in size at 20 uM incubated for 24 hrs by scanning electron microscopy analysis. In kind it is functional, organism-based. A digest of the protocol:
(§1)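 Newly transformed schistosomula were held 16 h in M169 with 2% FBS, serotonin, hypoxanthine, hydrocortisone, triiodothyronine and antibiotics at 37°C, 5% CO2, at 2,000 per well. They were then exposed to 20 μM GSK343 or 0.1% DMSO for 24 and 48 h. Fixation was modified Karnovsky (pH 7.4) with 1% osmium post-fix, then ethanol dehydration, critical-point drying, gold coating and SEM. Lengths came from three experiments, each with 20 schistosomula.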

Assay [2] relates to Schistosoma mansoni. Briefly: Antischistosomal activity against Schistosoma mansoni assessed as increased length of schistosomula at 20 uM incubated for 24 to 48 hrs by scanning electron microscopy analysis. In kind it is functional. The note with it: time 24-48 hrs. A digest of the protocol: as §1
Assay [3] relates to Schistosoma mansoni. The experiment in a line: Antischistosomal activity against Schistosoma mansoni assessed as increased caspase 3/7 activity at 20 uM incubated for 48 hrs by Caspase 3/7 reagent based luminescence assay. In kind it is functional. Put shortly:
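2,000 schistosomula per well were kept in supplemented M169 with 20 μM GSK343 or 0.1% DMSO for 48 h. Medium was replaced, reporter lysis buffer added, then Caspase-Glo 3/7 reagent for 3 h in the dark with agitation before reading luminescence. The negative control lacked reagent. Three experiments, each with 20,000 schistosomula.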

Assay [4] concerns Schistosoma mansoni. Briefly: Antischistosomal activity against adult Schistosoma mansoni assessed as increased H3K4me3 level at 20 uM incubated for 48 hrs by Western blotting analysis. In kind it is functional, organism-based. Put shortly: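 Fifty adult worm pairs were treated 48 h with 20 μM GSK343 or vehicle in supplemented RPMI/10% FBS, then lysed in Triton buffer. Nuclear pellets were acid-extracted overnight in 0.25 M HCl at 4°C and histones were TCA-concentrated. 10 μg went on 15% SDS-PAGE and nitrocellulose, probed with anti-H3K27me3, K9ac, K27ac or K4me3, then IRDye secondaries; infrared densitometry was normalized to anti-H3. Three biological replicates; t-test.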

Assay [5] deals with Schistosoma mansoni. The experiment in a line: Antischistosomal activity against Schistosoma mansoni assessed as down-regulated Glucose transport protein mRNA level in schistosomula at 20 uM incubated for 48 hrs by RT-qPCR analysis. The assay is classed as functional, organism-based. A digest of the protocol: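 Schistosomula (supplemented M169) or adult worms (supplemented RPMI) were treated 48 h with 20 μM GSK343 or 0.1% DMSO at 37°C, 5% CO2. qPCR normalizer genes were chosen from RNA-seq data as those with TPM >1 and a treated/control ratio of 0.9–1.1 that were not differentially expressed. Relative expression was calculated by comparative Ct; significance by t-test.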
For orientation: Quantitative PCR measures a nucleic acid by following its amplification.

As to `CCCc1cc(C)[nH]c(=O)c1CNC(=O)c1cc(-c2ccnc(N3CCN(C)CC3)c2)cc2c1cnn2C(C)C`, the outcome in the assay on Schistosoma mansoni [1] was inactive. The “fold change (FC)” value with Schistosoma mansoni [2] turned out to be 1.1; in the assay with Schistosoma mansoni [3] it was 17. Also, the outcome in the assay on Schistosoma mansoni [4] and in the assay on Schistosoma mansoni [5] was Active.
